Experimental data published in ChEMBL document CHEMBL3120085 (J Med Chem, 2014).

Assays:
[1] = Apparent passive permeability from apical to basolateral side in dog RRCK cells; format: ADME, cell-based, Canis lupus familiaris, MDCKII-LE; conditions: MDCK
Method in brief: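 Passive A→B permeability measured across RRCK cells, a low-transporter line isolated from MDCK cells.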

[2] = Volume of distribution at steady state in rat; format: ADME, organism-based; conditions: in vivo, read-out: Vdss
[3] = Oral bioavailability in rat at 5 mg/kg; format: ADME, organism-based; conditions: in vivo
Method in brief: (§1)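 F from mean AUC0−∞ after single doses: rat 1 mg/kg iv and 5 mg/kg po (n = 3/dose, or iv n = 2); monkey 1 mg/kg iv and 30 mg/kg po, n = 2/dose.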

[4] = Ratio of unbound drug level in brain homogenate to plasma in rat at 1 mg/kg, sc after 4 hrs; format: ADME, organism-based; design: dose 1 mg/kg, route subcutaneous
Method in brief: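 Rat neuropharmacokinetic study, single 1 mg/kg sc dose, n = 2 per time point. Ratio derived from AUC0−4 of unbound brain versus unbound plasma concentration. Unbound concentrations were corrected using the unbound fraction measured in brain homogenate and in plasma.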

[5] = Oral bioavailability in monkey at 30 mg/kg; format: ADME, organism-based, Macaca mulatta; conditions: rhesus monkey, in vivo; method in brief: as §1
[6] = Volume of distribution at steady state in monkey; format: ADME, organism-based, Macaca mulatta; conditions: rhesus monkey, in vivo; read-out: Vdss
[7] = Ratio of unbound drug level in brain homogenate to plasma in rat at 1 mg/kg, sc; format: ADME, organism-based; design: dose 1 mg/kg, route subcutaneous

SMILES | Papp A→B [1] [×10⁻⁶ cm/s] | further results
Cn1nc(-c2ccccc2)c2ccc(OCc3ccccn3)nc21 | 0.78 | 
Cn1nc(-c2ccccn2)c2ccc(OCc3ccccn3)nc21 | 11.7 | 
CCC(C)NC(=O)c1nn(C)c2nc(OCc3cccc(C)n3)ccc12 (stereo not given) | 19.8 | 
CCN(CC)C(=O)c1nn(C)c2nc(OCc3ccccn3)cnc12 | 31.5 | bioavailability [3]: 35%; Kp uu [7]: 0.51
Cn1nc(-c2cccnc2)c2ccc(OCc3ccccn3)nc21 | 24.4 | 
C[C@@H]1CCCN1C(=O)c1nn(C)c2nc(OCc3ccccn3)ccc12 | 21 | bioavailability [3]: 0.4%; Kp uu [7]: 1.01
Cn1nc(-c2ncccc2OC(F)F)c2ncc(OCc3ccccn3)nc21 | 28.7 | 

Further lines, with some results ahead:

Papp A→B [1] [×10⁻⁶ cm/s] | SMILES | further results
22.5 | Cn1nc(-c2cccnc2)c2ncc(OCc3ccccn3)nc21 | 
13.8 | CCn1nc(-c2cnccc2C)c2ncc(OCc3ccccn3)nc21 | 
14.4 | Cc1c(-c2nn(C)c3nc(OCc4ccccn4)cnc23)cnn1C | 
28.5 | Cc1cccnc1-c1nn(C)c2nc(OCc3ccccn3)cnc12 | 
14.1 | Cc1c(Cl)cncc1-c1nn(C)c2nc(OCc3ccccn3)cnc12 | 
21 | Cc1ccncc1-c1nn(C)c2nc(OCc3ccccn3)cnc12 | Vd [2]: 1.3 L/kg; bioavailability [3]: 28%; Kp uu at 4 h [4]: 2; bioavailability [5]: 67%; Vd [6]: 0.69 L/kg
21.4 | Cn1nc(-c2cnccc2C(F)(F)F)c2ncc(OCc3ccccn3)nc21 | 
21.5 | Cc1ccnnc1-c1nn(C)c2nc(OCc3ccccn3)cnc12 | 
19.6 | Cc1ccncc1-c1nn(C2CC2)c2nc(OCc3ccccn3)cnc12 | 
